# Test results reported in ChEMBL document CHEMBL4382206, “Inhibition of adherence of the yeast Candida albicans to buccal epithelial cells by synthetic aromatic glycoconjugates” (Eur J Med Chem, 2018).
# Activity calls are given as the source filed them. The calls are words filed in the database; no cut-off is given here.
# Legend:
# Candida albicans [1] = test: Antimicrobial activity against Candida albicans assessed as inhibition of fungal adherence to BEC by measuring change in adhesion at 10 mg/ml treated with fungus for 90 mins followed by compound washout and cell line addition by crystal violet staining based microscopic analysis relative to control; type: functional; design: scale not given: the % may be the effect or the level left
# Summary of the method: (§1)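 Stationary-phase C. albicans, grown overnight in YEPD at 30°C and 200 rpm, was washed and suspended in PBS at 1 x 10^8/mL. Yeast was preincubated 90 min with compound, washed twice, and mixed 50:1 with donor buccal cells (5 x 10^5/ml) at 30°C, 200 rpm, for 90 min. Samples were filtered through 30 µm pores, stained with crystal violet, and yeast counted on 200 BECs; n=3, mean ± SEM.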
# Candida albicans [2] = test: Growth inhibition of Candida albicans at 0.02 to 10 mg/ml; type: organism-based
# Candida albicans [3] = test: Antimicrobial activity against Candida albicans assessed as inhibition of fungal adherence to BEC at 0.1 mg/ml treated with fungus for 90 mins followed by compound washout and cell line addition by crystal violet staining based microscopic analysis; type: functional, organism-based; summary of the method: as §1
# Candida albicans [4] = test: Antimicrobial activity against Candida albicans assessed as inhibition of fungal adherence to BEC by measuring adhesion at 0.1 mg/ml after 90 mins by crystal violet staining based microscopic analysis relative to control; type: functional; conditions: 1.5 h
# Summary of the method: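 Competition format: yeast (1 x 10^8/mL PBS) and exfoliated human buccal cells (50:1 ratio) were co-incubated with compound for 90 min at 30°C, 200 rpm. BECs were trapped on a 30 µm polycarbonate membrane, washed twice with PBS, heat-fixed and crystal violet-stained. Adherent yeast were counted microscopically on 200 random BECs; three independent occasions, mean ± SEM.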
# Candida albicans [5] = test: Antimicrobial activity against Candida albicans assessed as inhibition of fungal adherence to BEC at 0.1 mg/ml incubated with fungal/BEC mixture for 90 mins by crystal violet staining based microscopic analysis relative to untreated control; type: functional; conditions: 1.5 h
# Candida albicans [6] = test: Antimicrobial activity against Candida albicans assessed as inhibition of fungal adherence to BEC at 0.1 mg/ml incubated with fungal/BEC mixture for 90 mins by crystal violet staining based microscopic analysis relative to PBS treated control; type: functional; conditions: 1.5 h
# [7] = Drug uptake in Candida albicans cell membrane by confocal microscopic analysis; type: ADME, cell-based
# Summary of the method: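 For confocal imaging, C. albicans cells were co-incubated with the fluorescein-labelled galactoside, with untreated cells and FITC-treated cells as controls. Excitation was at 488 nm and emission was collected at 500–600 nm.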
SMILES,Activity (Candida albicans [1]) [%],growth inhibition (GI) (Candida albicans [2]),further results
CCC(=O)Nc1cc(C(=O)NCc2cn([C@H]3O[C@@H](C)[C@@H](O)[C@@H](O)[C@@H]3O)nn2)cc(C(=O)NCc2cn([C@H]3O[C@@H](C)[C@@H](O)[C@@H](O)[C@@H]3O)nn2)c1,-8,Non-Toxic,
CCC(=O)Nc1cc(C(=O)NCc2cn([C@H]3O[C@H](CO)[C@@H](O)[C@H](O)[C@@H]3O)nn2)cc(C(=O)NCc2cn([C@H]3O[C@H](CO)[C@@H](O)[C@H](O)[C@@H]3O)nn2)c1,3,,
CCC(=O)Nc1cc(C(=O)NCc2cn([C@@H]3O[C@H](CO)[C@H](O)[C@H](O)[C@H]3O)nn2)cc(C(=O)NCc2cn([C@@H]3O[C@H](CO)[C@H](O)[C@H](O)[C@H]3O)nn2)c1,-80,Non-Toxic,inhibition (Candida albicans [3]): Active; inhibition at 100 µg/mL (Candida albicans [4]): 65%; inhibition at 100 µg/mL (Candida albicans [5]): 56%; inhibition at 100 µg/mL (Candida albicans [6]): 31%
O=C(NCc1cn([C@@H]2O[C@H](CO)[C@H](O)[C@H](O)[C@H]2O)nn1)c1cc(NC(=S)Nc2ccc3c(c2)C(=O)OC32c3ccc(O)cc3Oc3cc(O)ccc32)cc(C(=O)NCc2cn([C@@H]3O[C@H](CO)[C@H](O)[C@H](O)[C@H]3O)nn2)c1,,,Drug uptake [7]: Active
CCC(=O)Nc1cc(C(=O)NCc2cn([C@H]3O[C@H](CO)[C@@H](O)[C@H](O)[C@H]3NC(C)=O)nn2)cc(C(=O)NCc2cn([C@H]3O[C@H](CO)[C@@H](O)[C@H](O)[C@H]3NC(C)=O)nn2)c1,-45,,
O=C(NCc1cn([C@@H]2O[C@H](CO)[C@H](O)[C@H](O)[C@H]2O)nn1)c1cc(C(=O)NCc2cn([C@@H]3O[C@H](CO)[C@H](O)[C@H](O)[C@H]3O)nn2)cc(C(=O)NCc2cn([C@@H]3O[C@H](CO)[C@H](O)[C@H](O)[C@H]3O)nn2)c1,-45,Non-Toxic,
CCC(=O)Nc1cc(C(=O)N[C@@H]2O[C@H](CO)[C@H](O)[C@H](O)[C@H]2O)cc(C(=O)N[C@@H]2O[C@H](CO)[C@H](O)[C@H](O)[C@H]2O)c1,-26,,
CCC(=O)Nc1cccc(C(=O)NCc2cn([C@H]3O[C@@H](C)[C@@H](O)[C@@H](O)[C@@H]3O)nn2)c1,-2,,
CCC(=O)Nc1cc(C(=O)NCc2cn(CCO[C@@H]3O[C@H](CO)[C@H](O)[C@H](O)[C@H]3O)nn2)cc(C(=O)NCc2cn(CCO[C@@H]3O[C@H](CO)[C@H](O)[C@H](O)[C@H]3O)nn2)c1,-35,Non-Toxic,
C[C@@H]1O[C@H](n2cc(CNC(=O)c3cc(C(=O)NCc4cn([C@H]5O[C@@H](C)[C@@H](O)[C@@H](O)[C@@H]5O)nn4)cc(C(=O)NCc4cn([C@H]5O[C@@H](C)[C@@H](O)[C@@H](O)[C@@H]5O)nn4)c3)nn2)[C@@H](O)[C@H](O)[C@@H]1O,-30,Non-Toxic,
O=C(NCc1cn(CCO[C@@H]2O[C@H](CO)[C@H](O)[C@H](O)[C@H]2O)nn1)c1cc(C(=O)NCc2cn(CCO[C@@H]3O[C@H](CO)[C@H](O)[C@H](O)[C@H]3O)nn2)cc(C(=O)NCc2cn(CCO[C@@H]3O[C@H](CO)[C@H](O)[C@H](O)[C@H]3O)nn2)c1,-42,Non-Toxic,
CCC(=O)Nc1cc(C(=O)NCc2cn([C@@H]3O[C@H](CO)[C@H](O)[C@H](O)[C@H]3O)nn2)cc(C(=O)NCc2cn([C@@H]3O[C@H](CO)[C@@H](O)[C@H](O)[C@@H]3O)nn2)c1,-24,,
CCC(=O)Nc1cccc(C(=O)NCc2cn([C@@H]3O[C@H](CO)[C@H](O)[C@H](O)[C@H]3O)nn2)c1,-14.5,,
CCC(=O)Nc1cccc(C(=O)NCc2cn(CCO[C@@H]3O[C@H](CO)[C@H](O)[C@H](O)[C@H]3O)nn2)c1,-7.5,,
CC[C@H](C)C[C@H](C)CCCCCCCCC(=O)N[C@H]1C[C@@H](O)[C@@H](NCCN)NC(=O)[C@@H]2[C@@H](O)CCN2C(=O)[C@H]([C@H](O)CCN)NC(=O)[C@H]([C@H](O)[C@@H](O)c2ccc(O)cc2)NC(=O)[C@@H]2C[C@@H](O)CN2C(=O)[C@H]([C@@H](C)O)NC1=O [CASPOFUNGIN],,Non-Toxic,
CCC(=O)Nc1cc(C(=O)NCc2cn([C@@H]3O[C@H](CO)[C@H](O[C@@H]4O[C@H](CO)[C@H](O)[C@H](O)[C@H]4O)[C@H](O)[C@H]3O)nn2)cc(C(=O)NCc2cn([C@@H]3O[C@H](CO)[C@H](O[C@@H]4O[C@H](CO)[C@H](O)[C@H](O)[C@H]4O)[C@H](O)[C@H]3O)nn2)c1,6.5,,
